Measured values reported in ChEMBL document CHEMBL1143835, “Antipropionibacterial activity of BAL19403, a novel macrolide antibiotic” (2007).
Converted amounts (≈) assume the structure as drawn.

Key:
Cutibacterium acnes [1] = assay: Antibacterial activity against drug-resistant Propionibacterium acnes SW10 after 48 hrs by broth microdilution method; format: functional
Outline: (§1)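 Broth microdilution MIC in Wilkins-Chalgren broth without lysed horse blood, following CLSI anaerobe guidelines. Plates were held in anaerobic jars with atmosphere generators (O2 <0.1% by 2.5 h, CO2 >15% by 24 h) at 35 to 37°C for 48 h. Growth was read with an illuminated plate reader and magnifying mirror.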

Cutibacterium acnes [2] = assay: Antibacterial activity against drug-resistant Propionibacterium acnes SW16 after 48 hrs by broth microdilution method; format: functional; outline: as §1
Cutibacterium acnes [3] = assay: Antibacterial activity against drug-resistant Propionibacterium acnes SW17 after 48 hrs by broth microdilution method; format: functional; outline: as §1
Cutibacterium acnes [4] = assay: Antibacterial activity against drug-resistant Propionibacterium acnes SW26 after 48 hrs by broth microdilution method; format: functional; outline: as §1
Cutibacterium acnes [5] = assay: Antibacterial activity against drug-resistant Propionibacterium acnes D-04/97 after 48 hrs by broth microdilution method; format: functional; outline: as §1
Cutibacterium acnes [6] = assay: Antibacterial activity against drug-resistant Propionibacterium acnes OK8/97 after 48 hrs by broth microdilution method; format: functional; outline: as §1
Cutibacterium acnes [7] = assay: Antibacterial activity against drug-resistant Propionibacterium acnes EG7NS after 48 hrs by broth microdilution method; format: functional; outline: as §1
Cutibacterium acnes [8] = assay: Antibacterial activity against drug-resistant Propionibacterium acnes EG13NS after 48 hrs by broth microdilution method; format: functional; outline: as §1
[9] = system: Propionibacterium granulosum; assay: Antibacterial activity against drug-resistant Propionibacterium granulosum NCTC-11865 after 48 hrs by broth microdilution method; format: functional; conditions: Cutibacterium granulosum, NCTC-11865, 48 h; outline: as §1
Cutibacterium acnes [10] = assay: Antibacterial activity against drug-resistant Propionibacterium acnes SW11 after 48 hrs by broth microdilution method; format: functional; outline: as §1
Cutibacterium acnes [11] = assay: Antibacterial activity against drug-resistant Propionibacterium acnes EG3NS after 48 hrs by broth microdilution method; format: functional; outline: as §1
Cutibacterium acnes [12] = assay: Antibacterial activity against drug-resistant Propionibacterium acnes SW3CD after 48 hrs by broth microdilution method; format: functional; outline: as §1
Cutibacterium acnes [13] = assay: Antibacterial activity against drug-resistant Propionibacterium acnes P95 after 48 hrs by broth microdilution method; format: functional; outline: as §1
Cutibacterium acnes [14] = assay: Antibacterial activity against drug-resistant Propionibacterium acnes FG7E after 48 hrs by broth microdilution method; format: functional; outline: as §1
Cutibacterium acnes [15] = assay: Antibacterial activity against drug-resistant Propionibacterium acnes GE4E after 48 hrs by broth microdilution method; format: functional; outline: as §1
Cutibacterium acnes [16] = assay: Antibacterial activity against drug-resistant Propionibacterium acnes SP64E after 48 hrs by broth microdilution method; format: functional; outline: as §1
Cutibacterium acnes [17] = assay: Antibacterial activity against drug-resistant Propionibacterium acnes SW101CDA after 48 hrs by broth microdilution method; format: functional; outline: as §1
Cutibacterium acnes [18] = assay: Antibacterial activity against drug-resistant Propionibacterium acnes P:413 after 48 hrs by broth microdilution method; format: functional; outline: as §1
Cutibacterium acnes [19] = assay: Antibacterial activity against drug-resistant Propionibacterium acnes P322:2 after 48 hrs by broth microdilution method; format: functional; outline: as §1
Cutibacterium acnes [20] = assay: Antibacterial activity against drug-resistant Propionibacterium acnes EG7NS after 72 hrs; format: functional
Outline: (§2)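 MBC for P. acnes followed MIC assays by standard methodology. Samples were plated on Wilkins-Chalgren agar, incubated anaerobically in GENbox jars at 35 to 37°C, and examined for growth after 72 h.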

Cutibacterium acnes [21] = assay: Antibacterial activity against drug-resistant Propionibacterium acnes SW3CD after 72 hrs; format: functional; outline: as §2
Cutibacterium acnes [22] = assay: Antibacterial activity against drug-resistant Propionibacterium acnes P95 after 72 hrs; format: functional; outline: as §2
Cutibacterium acnes [23] = assay: MBC/MIC ratio of Propionibacterium acnes EG7NS; format: functional
Outline: (§3)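 MIC by CLSI broth microdilution in Wilkins-Chalgren broth in anaerobic jars (O2 <0.1%, CO2 >15%), read after 48 h at 35–37°C on an illuminated plate reader. For MBC, samples were plated onto Wilkins-Chalgren agar and incubated anaerobically for 72 h at 35–37°C before growth was scored.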

Cutibacterium acnes [24] = assay: MBC/MIC ratio of Propionibacterium acnes SW3CD; format: functional; outline: as §3
Cutibacterium acnes [25] = assay: MBC/MIC ratio of Propionibacterium acnes P95; format: functional; outline: as §3
Corynebacterium jeikeium = assay: Antibacterial activity against Corynebacterium jeikeium after 48 hrs by broth microdilution method; format: functional
Outline: (§4)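 Broth microdilution per CLSI in cation-adjusted Mueller-Hinton broth supplemented with 0.5% (vol/vol) Tween 80. Plates incubated at 35°C in ambient air for 44 to 48 h, then read visually. MICs in μg/ml; a geometric mean MIC was calculated across the corynebacterial strains.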

[26] = system: Corynebacterium diphtheriae; assay: Antibacterial activity against Corynebacterium diphtheriae after 48 hrs by broth microdilution method; format: functional; outline: as §4
[27] = system: Corynebacterium amycolatum; assay: Antibacterial activity against Corynebacterium amycolatum after 48 hrs by broth microdilution method; format: functional; outline: as §4
[28] = system: Corynebacterium minutissimum; assay: Antibacterial activity against Corynebacterium minutissimum after 48 hrs by broth microdilution method; format: functional; outline: as §4
[29] = system: Staphylococcus epidermidis; assay: Antibacterial activity against Staphylococcus epidermidis after 48 hrs by broth microdilution method; format: functional
Staphylococcus aureus [30] = assay: Antibacterial activity against methicillin-susceptible Staphylococcus aureus after 48 hrs by broth microdilution method; format: functional
[31] = Antibacterial activity against Streptococcus dysgalactiae subsp. dysgalactiae after 48 hrs by broth microdilution method; format: functional
[32] = system: Streptococcus equi subsp. zooepidemicus; assay: Antibacterial activity against Streptococcus equi subsp. zooepidemicus after 48 hrs by broth microdilution method; format: functional
Cutibacterium acnes [33] = assay: Antibacterial activity against drug-resistant Propionibacterium acnes P401:5 after 48 hrs by broth microdilution method; format: functional; outline: as §1
Cutibacterium acnes [34] = assay: Antibacterial activity against drug-resistant Propionibacterium acnes P425:1 after 48 hrs by broth microdilution method; format: functional; outline: as §1
Cutibacterium acnes [35] = assay: Antibacterial activity against drug-resistant Propionibacterium acnes P429:1 (SC) after 48 hrs by broth microdilution method; format: functional; outline: as §1
Cutibacterium acnes [36] = assay: Antibacterial activity against drug-resistant Propionibacterium acnes P429:1 (BC) after 48 hrs by broth microdilution method; format: functional; outline: as §1
Cutibacterium acnes [37] = assay: Antibacterial activity against drug-resistant Propionibacterium acnes SW54EA after 48 hrs by broth microdilution method; format: functional; outline: as §1
Cutibacterium acnes [38] = assay: Antibacterial activity against drug-resistant Propionibacterium acnes SW101T after 48 hrs by broth microdilution method; format: functional; outline: as §1
Cutibacterium acnes [39] = assay: Antibacterial activity against drug-resistant Propionibacterium acnes GE46EB after 48 hrs by broth microdilution method; format: functional; outline: as §1
Streptococcus pyogenes = assay: Antibacterial activity against Streptococcus pyogenes after 20 to 24 hrs by broth microdilution method
Staphylococcus aureus [40] = assay: Antibacterial activity against methicillin-resistant Staphylococcus aureus after 20 to 24 hrs by broth microdilution method
[41] = system: Propionibacterium granulosum; assay: Antibacterial activity against drug-resistant Propionibacterium granulosum QK6/92 after 48 hrs by broth microdilution method
Staphylococcus aureus [42] = assay: Antibacterial activity against borderline oxacillin-resistant Staphylococcus aureus after 20 to 24 hrs by broth microdilution method

Structure (SMILES): CC[C@H]1OC(=O)[C@H](C)[C@@H](O[C@H]2C[C@@](C)(OC)[C@@H](O)[C@H](C)O2)[C@H](C)[C@@H](O[C@@H]2O[C@H](C)C[C@H](N(C)C)[C@H]2O)[C@](C)(O)C[C@@H](C)C(=O)[C@H](C)[C@@H](O)[C@]1(C)O [ERYTHROMYCIN]
- MIC (Cutibacterium acnes [1]): ≤ 0.06 µg/mL
- MIC (Cutibacterium acnes [2]): ≤ 0.06 µg/mL
- MIC (Cutibacterium acnes [3]): ≤ 0.06 µg/mL
- MIC (Cutibacterium acnes [4]): ≤ 0.06 µg/mL
- MIC (Cutibacterium acnes [5]): ≤ 0.06 µg/mL
- MIC (Cutibacterium acnes [6]): 0.125 µg/mL (≈ 0.17 µM)
- MIC (Cutibacterium acnes [7]): ≤ 0.06 µg/mL
- MIC (Cutibacterium acnes [8]): ≤ 0.06 µg/mL
- MIC [9]: 0.125 µg/mL (≈ 0.17 µM)
- MIC (Cutibacterium acnes [10]): 0.125 µg/mL (≈ 0.17 µM)
- MIC (Cutibacterium acnes [11]): ≤ 0.06 µg/mL
- MIC (Cutibacterium acnes [12]): ≤ 0.06 µg/mL
- MIC (Cutibacterium acnes [13]): 4 µg/mL (≈ 5.45 µM)
- MIC (Cutibacterium acnes [14]): > 512 µg/mL
- MIC (Cutibacterium acnes [15]): > 512 µg/mL
- MIC (Cutibacterium acnes [16]): > 512 µg/mL
- MIC (Cutibacterium acnes [17]): > 512 µg/mL
- MIC (Cutibacterium acnes [18]): ≤ 0.06 µg/mL
- MIC (Cutibacterium acnes [19]): > 512 µg/mL
- MBC (Cutibacterium acnes [20]): > 32 µg/mL
- MBC (Cutibacterium acnes [21]): 0.125 µg/mL (≈ 0.17 µM)
- MBC (Cutibacterium acnes [22]): > 32 µg/mL
- Ratio (Cutibacterium acnes [23]): >=533
- Ratio (Cutibacterium acnes [24]): >=2
- Ratio (Cutibacterium acnes [25]): >8
- MIC (Corynebacterium jeikeium): 1.47 µg/mL (≈ 2 µM)
- MIC [26]: 1.47 µg/mL (≈ 2 µM)
- MIC [27]: 1.47 µg/mL (≈ 2 µM)
- MIC [28]: 1.47 µg/mL (≈ 2 µM)
- MIC [29]: 3 µg/mL (≈ 4.09 µM)
- MIC (Staphylococcus aureus [30]): 3.26 µg/mL (≈ 4.44 µM)
- MIC [31]: 0.09 µg/mL (≈ 0.123 µM)
- MIC [32]: 0.14 µg/mL (≈ 0.191 µM)
- MIC (Cutibacterium acnes [33]): 2 µg/mL (≈ 2.73 µM)
- MIC (Cutibacterium acnes [34]): > 512 µg/mL
- MIC (Cutibacterium acnes [35]): 4 µg/mL (≈ 5.45 µM)
- MIC (Cutibacterium acnes [36]): 2 µg/mL (≈ 2.73 µM)
- MIC (Cutibacterium acnes [37]): > 512 µg/mL
- MIC (Cutibacterium acnes [38]): > 512 µg/mL
- MIC (Cutibacterium acnes [39]): > 512 µg/mL
- MIC (Streptococcus pyogenes): 0.32 µg/mL (≈ 0.436 µM)
- MIC (Staphylococcus aureus [40]): 3.26 µg/mL (≈ 4.44 µM)
- MIC [41]: 0.5 µg/mL (≈ 0.681 µM)
- MIC (Staphylococcus aureus [42]): 3.26 µg/mL (≈ 4.44 µM)
